Reference: ChEMBL document CHEMBL1139315, “Search for new pharmacophores for antimalarial activity. Part II: synthesis and antimalarial activity of new 6-ureido-4-anilinoquinazolines” (Bioorg Med Chem, 2009)
In brackets after ≈: the same amount, converted by molar mass.

What was measured:
Plasmodium falciparum [1] = test: Antimalarial activity as schizonticidal activity after 48 hrs against chloroquine-sensitive Plasmodium falciparum 3D7; assay type: functional; conditions: 3D7, 48 h
Summary of the method: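 3D7 ring stages synchronized with 5% sorbitol; 3% cell suspension at 1% parasitaemia added to duplicate wells of diluted compound (DMSO stock 5 mg/mL, diluted in RPMI). Incubated at 37 °C under CO2 for more than 40 h. Giemsa-stained thin smears counted by light microscopy; MIC = lowest concentration giving 100% inhibition of schizont maturation against untreated control.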

[2] = system: Plasmodium yoelii nigeriensis; test: (§1) Antimalarial activity as reduced parasitaemia against Plasmodium yoelii nigeriensis MDR infected Swiss mice (Mus musculus) at 100 mg/kg peroral dose […]; assay type: functional; parameters: scale not given: the % may be the effect or the level left; conditions: route oral
Summary of the method: (§2)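 Swiss mice (25 g, either sex), five per group, infected with 1 × 10^6 parasitized cells on day 0. Aqueous suspension given orally from day 0 to day 4; vehicle-only group as control. Parasitaemia read from tail-vein thin blood smears, reported as mean % parasitaemia on day 4 and day 7.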

Plasmodium yoelii = test: Antimalarial activity as reduced parasitaemia against chloroquine-resistant Plasmodium yoelii infected Swiss mice (Mus musculus) at 100 mg/kg peroral dose for 4 days; assay type: functional; parameters: scale not given: the % may be the effect or the level left; conditions: route oral
[3] = system: Plasmodium yoelii nigeriensis; test: Antimalarial activity as reduced parasitaemia against Plasmodium yoelii nigeriensis MDR infected Swiss mice (Mus musculus) at 100 mg/kg peroral dose for 4 days; assay type: functional; parameters: scale not given: the % may be the effect or the level left; conditions: route oral; summary of the method: as §2
Plasmodium falciparum [4] = test: Antimalarial activity after 72 hrs against chloroquine-sensitive Plasmodium falciparum 3D7 infected erythrocytes by MSF assay; assay type: functional, organism-based; conditions: 3D7, 72 h
Summary of the method: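 P. falciparum 3D7 kept in RPMI with gentamicin 40 µg/mL, Fungizone 0.25 µg/mL and 10% FBS (pH 7.2) at 37 °C under CO2. Twofold serial dilutions over seven concentrations, top 10–500 ng/mL, duplicate wells; 2.5% haematocrit, 0.5% parasitaemia; 72 h. SYBR Green I in lysis buffer (Tris pH 7.5, EDTA, saponin, Triton X-100), 1 h at room temperature, fluorescence read; IC50 by logit regression.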

[5] = Selectivity index, ratio of CC50 for african green monkey (Cercopithecus aethiops) Vero C1008 cells to IC50 for chloroquine-sensitive Plasmodium falciparum 3D7; assay type: functional
Summary of the method: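 Vero C1008 cells exposed to serially diluted compound, highest 100 µg/mL, for 72 h; MTT read-out; CC50 = concentration killing 50% of cells. SI = CC50/IC50, with IC50 from the SYBR Green I assay on 3D7.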

Mus musculus = test: Toxicity against Plasmodium yoelii nigeriensis MDR infected Swiss mice (Mus musculus) assessed as death at 100 mg/kg, perorally; assay type: organism-based; parameters: dose 100 mg/kg, route oral; conditions: in vivo, po
[6] = system: Plasmodium yoelii nigeriensis; test: as §1; assay type: functional; parameters: scale not given: the % may be the effect or the level left; conditions: route oral; summary of the method: as §2; remark: listed apart in the source

Compound | MIC (Plasmodium falciparum [1]) | also measured
COc1ccc(Nc2ncnc3ccc(NC(=O)Nc4cccc(C(C)=O)c4)cc23)cc1OC | 10 µg/mL (≈ 21.9 µM) | 
O=C(Nc1ccc(Cl)cc1)Nc1ccc2ncnc(Nc3ccc(F)cc3)c2c1 | 0.5 µg/mL (≈ 1.23 µM) | Activity [2]: 9.38%; Activity (Plasmodium yoelii): 1.18%
Cc1ccc(NC(=O)Nc2ccc3ncnc(Nc4ccc(F)cc4)c3c2)cc1Cl | 0.5 µg/mL (≈ 1.19 µM) | Activity [2]: 4.06%; Activity (Plasmodium yoelii): 2.8%
COc1cccc(Nc2ncnc3ccc(NC(=O)Nc4cccc(C(C)=O)c4)cc23)c1 | 10 µg/mL (≈ 23.4 µM) | 
O=C(Nc1ccc(Br)cc1)Nc1ccc2ncnc(Nc3ccc(F)cc3)c2c1 | 10 µg/mL (≈ 22.1 µM) | 
O=C(Nc1cc(Cl)cc(Cl)c1)Nc1ccc2ncnc(Nc3cccc(C(F)(F)F)c3)c2c1 | 10 µg/mL (≈ 20.3 µM) | 
O=C(Nc1ccc(Cl)c(C(F)(F)F)c1)Nc1ccc2ncnc(Nc3cccc(C(F)(F)F)c3)c2c1 | 0.25 µg/mL (≈ 0.475 µM) | Activity [2]: 30.5%; Activity [3]: 10%; IC50 (Plasmodium falciparum [4]): 0.0023 µg/mL (≈ 0.00437 µM); Ratio CC50/IC50 [5]: 1194
COc1cccc(Nc2ncnc3ccc(NC(=O)Nc4cccc(C#N)c4)cc23)c1 | 10 µg/mL (≈ 24.4 µM) | 
COc1cccc(Nc2ncnc3ccc(NC(=O)Nc4ccc(C)c(Cl)c4)cc23)c1 | 0.5 µg/mL (≈ 1.15 µM) | 
Cc1ccc(NC(=O)Nc2ccc3ncnc(Nc4cccc(C(F)(F)F)c4)c3c2)cc1Cl | 10 µg/mL (≈ 21.2 µM) | 
O=C(Nc1ccc(Cl)c(Cl)c1)Nc1ccc2ncnc(Nc3cccc(C(F)(F)F)c3)c2c1 | 0.25 µg/mL (≈ 0.508 µM) | IC50 (Plasmodium falciparum [4]): 0.013 µg/mL (≈ 0.0264 µM); Ratio CC50/IC50 [5]: 69
Cc1ccc(Nc2ncnc3ccc(NC(=O)Nc4ccc(Br)cc4)cc23)cc1 | 1 µg/mL (≈ 2.23 µM) | 
N#Cc1cccc(NC(=O)Nc2ccc3ncnc(Nc4cccc(C(F)(F)F)c4)c3c2)c1 | 1 µg/mL (≈ 2.23 µM) | 
O=C(Nc1ccc(Cl)cc1)Nc1ccc2ncnc(Nc3cccc(C(F)(F)F)c3)c2c1 | 0.25 µg/mL (≈ 0.546 µM) | IC50 (Plasmodium falciparum [4]): 0.0674 µg/mL (≈ 0.147 µM); Ratio CC50/IC50 [5]: 35.9
O=C(Nc1ccc(Cl)c(Cl)c1)Nc1ccc2ncnc(Nc3ccc(Cl)cc3)c2c1 | 0.5 µg/mL (≈ 1.09 µM) | 
O=C(Nc1ccc(Cl)c(Cl)c1)Nc1ccc2ncnc(Nc3cccc(F)c3)c2c1 | 0.25 µg/mL (≈ 0.565 µM) | IC50 (Plasmodium falciparum [4]): 0.0245 µg/mL (≈ 0.0554 µM); Ratio CC50/IC50 [5]: 221.5
O=C(Nc1ccc(Cl)c(C(F)(F)F)c1)Nc1ccc2ncnc(Nc3cccc(F)c3)c2c1 | 0.5 µg/mL (≈ 1.05 µM) | Activity [2]: 14.5%; Activity [3]: 22%
CC(=O)c1cccc(NC(=O)Nc2ccc3ncnc(Nc4ccc(C)cc4)c3c2)c1 | 2 µg/mL (≈ 4.86 µM) | 
COc1ccc(Nc2ncnc3ccc(NC(=O)Nc4ccc(Br)cc4)cc23)cc1OC | 0.5 µg/mL (≈ 1.01 µM) | Activity [2]: 26.5%; Activity [3]: 26.3%
COc1ccc(Nc2ncnc3ccc(NC(=O)Nc4ccc(C)c(Cl)c4)cc23)cc1OC | 0.25 µg/mL (≈ 0.539 µM) | IC50 (Plasmodium falciparum [4]): 0.0223 µg/mL (≈ 0.0481 µM); Ratio CC50/IC50 [5]: 449
COc1ccc(Nc2ncnc3ccc(NC(=O)Nc4cc(Cl)cc(Cl)c4)cc23)cc1OC | 0.25 µg/mL (≈ 0.516 µM) | Activity [2]: 10.75%; Activity [3]: 23.7%; IC50 (Plasmodium falciparum [4]): 0.0832 µg/mL (≈ 0.172 µM); Ratio CC50/IC50 [5]: 36.1

Compound | MIC (Plasmodium falciparum [1]) | also measured
COc1ccc(Nc2ncnc3ccc(NC(=O)Nc4ccc(Cl)cc4)cc23)cc1OC | 0.5 µg/mL (≈ 1.11 µM) | 
COc1ccc(Nc2ncnc3ccc(NC(=O)Nc4ccc(Cl)c(Cl)c4)cc23)cc1 | 2 µg/mL (≈ 4.4 µM) | 
COc1ccc(Nc2ncnc3ccc(NC(=O)Nc4ccc(C(C)=O)cc4)cc23)cc1 | 2 µg/mL (≈ 4.68 µM) | 
N#Cc1cccc(NC(=O)Nc2ccc3ncnc(Nc4cccc(Cl)c4)c3c2)c1 | 0.5 µg/mL (≈ 1.21 µM) | 
O=C(Nc1ccc(Cl)c(Cl)c1)Nc1ccc2ncnc(Nc3cccc(Cl)c3)c2c1 | 0.5 µg/mL (≈ 1.09 µM) | 
O=C(Nc1ccc(Br)cc1)Nc1ccc2ncnc(Nc3cccc(C(F)(F)F)c3)c2c1 | 2 µg/mL (≈ 3.98 µM) | Activity (Mus musculus): Toxic; Activity [3]: 50.4%
O=C(Nc1ccc(Br)cc1)Nc1ccc2ncnc(Nc3ccccc3)c2c1 | 0.25 µg/mL (≈ 0.576 µM) | IC50 (Plasmodium falciparum [4]): 0.173 µg/mL (≈ 0.399 µM); Ratio CC50/IC50 [5]: 132.5
O=C(Nc1ccc(Cl)cc1)Nc1ccc2ncnc(Nc3ccccc3)c2c1 | 1 µg/mL (≈ 2.57 µM) | 
COc1ccc(Nc2ncnc3ccc(NC(=O)Nc4ccc(Cl)c(C(F)(F)F)c4)cc23)cc1OC | 0.25 µg/mL (≈ 0.483 µM) | Activity [2]: 0.49%; Activity [3]: 0%; IC50 (Plasmodium falciparum [4]): 0.0182 µg/mL (≈ 0.0351 µM); Ratio CC50/IC50 [5]: 345.8; Activity [6]: 99%
COc1ccc(Nc2ncnc3ccc(NC(=O)Nc4cccc(C#N)c4)cc23)cc1 | 2 µg/mL (≈ 4.87 µM) | 
Cc1ccc(Nc2ncnc3ccc(NC(=O)Nc4cccc(C#N)c4)cc23)cc1 | 10 µg/mL (≈ 25.4 µM) | 
Cc1ccc(Nc2ncnc3ccc(NC(=O)Nc4ccc(C)c(Cl)c4)cc23)cc1 | 0.5 µg/mL (≈ 1.2 µM) | Activity [2]: 10.82%; Activity (Plasmodium yoelii): 3.38%
Cc1ccc(Nc2ncnc3ccc(NC(=O)Nc4ccc(Cl)c(Cl)c4)cc23)cc1 | 1 µg/mL (≈ 2.28 µM) | 
O=C(Nc1ccc(Cl)c(Cl)c1)Nc1ccc2ncnc(Nc3ccccc3)c2c1 | 10 µg/mL (≈ 23.6 µM) | 
N#Cc1cccc(NC(=O)Nc2ccc3ncnc(Nc4cccc(F)c4)c3c2)c1 | 0.5 µg/mL (≈ 1.26 µM) | Activity (Mus musculus): Toxic; Activity [3]: 46.4%
O=C(Nc1ccc(Cl)cc1)Nc1ccc2ncnc(Nc3cccc(Cl)c3)c2c1 | > 10 µg/mL | 
COc1ccc(Nc2ncnc3ccc(NC(=O)Nc4ccc(Br)cc4)cc23)cc1 | 1 µg/mL (≈ 2.15 µM) | 
Cc1ccc(NC(=O)Nc2ccc3ncnc(Nc4ccccc4)c3c2)cc1Cl | 1 µg/mL (≈ 2.48 µM) | 
Cc1ccc(NC(=O)Nc2ccc3ncnc(Nc4cccc(F)c4)c3c2)cc1Cl | 0.25 µg/mL (≈ 0.593 µM) | IC50 (Plasmodium falciparum [4]): 0.147 µg/mL (≈ 0.348 µM); Ratio CC50/IC50 [5]: 76.6
O=C(Nc1ccc(Br)cc1)Nc1ccc2ncnc(Nc3ccc(Cl)cc3)c2c1 | 1 µg/mL (≈ 2.13 µM) | 
O=C(Nc1ccc(Cl)cc1)Nc1ccc2ncnc(Nc3cccc(F)c3)c2c1 | 0.5 µg/mL (≈ 1.23 µM) | Activity [2]: 0.03%; Activity [3]: 0%; Activity [6]: 99%

Compound | MIC (Plasmodium falciparum [1]) | also measured
COc1ccc(Nc2ncnc3ccc(NC(=O)Nc4ccc(Cl)c(Cl)c4)cc23)cc1OC | 0.25 µg/mL (≈ 0.516 µM) | Activity [2]: 14%; Activity [3]: 41%; IC50 (Plasmodium falciparum [4]): 0.0807 µg/mL (≈ 0.167 µM); Ratio CC50/IC50 [5]: 74.5
COc1ccc(Nc2ncnc3ccc(NC(=O)Nc4cccc(C#N)c4)cc23)cc1OC | 0.5 µg/mL (≈ 1.14 µM) | Activity [2]: 23.2%; Activity [3]: 13.9%
O=C(Nc1ccc(Br)cc1)Nc1ccc2ncnc(Nc3cccc(F)c3)c2c1 | 0.5 µg/mL (≈ 1.11 µM) | 
O=C(Nc1ccc(Cl)cc1)Nc1ccc2ncnc(Nc3ccc(Cl)cc3)c2c1 | 0.5 µg/mL (≈ 1.18 µM) | 
COc1ccc(Nc2ncnc3ccc(NC(=O)Nc4ccc(C)c(Cl)c4)cc23)cc1 | 0.25 µg/mL (≈ 0.576 µM) | IC50 (Plasmodium falciparum [4]): 0.05 µg/mL (≈ 0.115 µM); Ratio CC50/IC50 [5]: 114.9
O=C(Nc1ccc(Br)cc1)Nc1ccc2ncnc(Nc3cccc(Cl)c3)c2c1 | 1 µg/mL (≈ 2.13 µM) | 
Cc1ccc(NC(=O)Nc2ccc3ncnc(Nc4ccc(Cl)cc4)c3c2)cc1Cl | 1 µg/mL (≈ 2.28 µM) | 
COc1ccc(Nc2ncnc3ccc(NC(=O)Nc4cccc(C(C)=O)c4)cc23)cc1 | 10 µg/mL (≈ 23.4 µM) | 
Cc1ccc(Nc2ncnc3ccc(NC(=O)Nc4ccc(Cl)cc4)cc23)cc1 | 1 µg/mL (≈ 2.48 µM) | IC50 (Plasmodium falciparum [4]): 0.0771 µg/mL (≈ 0.191 µM); Ratio CC50/IC50 [5]: 126.3
O=C(Nc1ccc(Cl)c(Cl)c1)Nc1ccc2ncnc(Nc3ccc(F)cc3)c2c1 | 10 µg/mL (≈ 22.6 µM) | 
COc1ccc(Nc2ncnc3ccc(NC(=O)Nc4ccc(Cl)cc4)cc23)cc1 | 0.25 µg/mL (≈ 0.595 µM) | IC50 (Plasmodium falciparum [4]): 0.094 µg/mL (≈ 0.224 µM); Ratio CC50/IC50 [5]: 435.1
O=C(Nc1cc(Cl)cc(Cl)c1)Nc1ccc2ncnc(Nc3cccc(F)c3)c2c1 | > 10 µg/mL | 
Cc1ccc(NC(=O)Nc2ccc3ncnc(Nc4cccc(Cl)c4)c3c2)cc1Cl | 10 µg/mL (≈ 22.8 µM) | 
CC(=O)c1ccc(NC(=O)Nc2ccc3ncnc(Nc4ccc(C)cc4)c3c2)cc1 | 2 µg/mL (≈ 4.86 µM) | 
N#Cc1cccc(NC(=O)Nc2ccc3ncnc(Nc4ccccc4)c3c2)c1 | 0.5 µg/mL (≈ 1.31 µM) | 
COc1ccc(Nc2ncnc3ccc(NC(=O)Nc4ccc(C(C)=O)cc4)cc23)cc1OC | 10 µg/mL (≈ 21.9 µM) | 
COc1cccc(Nc2ncnc3ccc(NC(=O)Nc4ccc(Br)cc4)cc23)c1 | 2 µg/mL (≈ 4.31 µM) | 
COc1cccc(Nc2ncnc3ccc(NC(=O)Nc4ccc(Cl)c(Cl)c4)cc23)c1 | 2 µg/mL (≈ 4.4 µM) | 
COc1cccc(Nc2ncnc3ccc(NC(=O)Nc4ccc(C(C)=O)cc4)cc23)c1 | > 10 µg/mL | 
COc1cccc(Nc2ncnc3ccc(NC(=O)Nc4ccc(Cl)cc4)cc23)c1 | 0.25 µg/mL (≈ 0.595 µM) | IC50 (Plasmodium falciparum [4]): 0.159 µg/mL (≈ 0.377 µM); Ratio CC50/IC50 [5]: 378.9
CCN(CC)CCCC(C)Nc1ccnc2cc(Cl)ccc12 (centres undefined) [CHLOROQUINE] | 0.125 µg/mL (≈ 0.391 µM) | 
